Reference: ChEMBL document CHEMBL2163344, “Immunomodulatory properties of novel nucleotide oligomerization domain 2 (nod2) agonistic desmuramyldipeptides” (J Med Chem, 2012)
The source made the active and inactive calls. The calls are words filed in the database; no cut-off is given here.

Key:
Type in all cases: functional, cell-based
[1] = target: Toll-like receptor 3 (Homo sapiens) (UniProt O15455); assay: Agonist activity at human TLR3 expressed in Ramos blue cells assessed as stimulation of NF-kB/AP-1 activity at 20 uM incubated for 18 hrs using quanti blue assay based SEAP reporter gene assay
Toll-like receptor 3 (Homo sapiens), sequence (O15455 whole entry): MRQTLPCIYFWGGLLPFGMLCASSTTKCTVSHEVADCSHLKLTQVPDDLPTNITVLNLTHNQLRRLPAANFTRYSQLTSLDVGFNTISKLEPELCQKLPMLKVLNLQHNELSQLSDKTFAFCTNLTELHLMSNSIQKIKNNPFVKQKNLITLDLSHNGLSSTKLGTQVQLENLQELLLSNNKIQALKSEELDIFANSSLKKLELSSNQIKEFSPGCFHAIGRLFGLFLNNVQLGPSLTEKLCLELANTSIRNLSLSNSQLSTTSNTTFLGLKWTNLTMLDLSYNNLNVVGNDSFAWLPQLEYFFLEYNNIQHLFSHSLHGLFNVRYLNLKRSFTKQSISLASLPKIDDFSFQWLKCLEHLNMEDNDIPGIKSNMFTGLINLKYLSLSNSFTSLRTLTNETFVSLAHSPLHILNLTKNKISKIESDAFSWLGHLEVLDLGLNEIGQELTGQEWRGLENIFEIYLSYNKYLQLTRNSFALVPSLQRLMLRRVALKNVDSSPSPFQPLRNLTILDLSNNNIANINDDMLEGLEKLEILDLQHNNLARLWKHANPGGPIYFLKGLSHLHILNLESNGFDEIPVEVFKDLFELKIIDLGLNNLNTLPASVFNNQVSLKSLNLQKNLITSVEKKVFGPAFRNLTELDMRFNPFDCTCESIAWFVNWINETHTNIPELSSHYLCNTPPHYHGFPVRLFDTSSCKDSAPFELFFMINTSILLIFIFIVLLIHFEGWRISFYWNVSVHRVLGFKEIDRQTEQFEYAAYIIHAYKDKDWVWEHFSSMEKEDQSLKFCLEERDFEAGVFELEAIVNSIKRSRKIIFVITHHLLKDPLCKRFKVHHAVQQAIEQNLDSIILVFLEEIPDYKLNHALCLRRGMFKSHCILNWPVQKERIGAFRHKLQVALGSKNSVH
Outline: (§1)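 Ramos-Blue control cells (TLR3/7/9 and Nod1, no Nod2; stable NF-κB/AP-1-inducible SEAP reporter) at 1 × 10^6 cells/mL, exposed 18 h to 20 μM compound. SEAP in supernatant read with QUANTI-Blue reagent (3 h, 37 °C), absorbance 640 nm; activity compared with untreated cells.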

[2] = target: T1, Toll-like receptor 7 (Homo sapiens) (UniProt Q9NYK1); assay: Agonist activity at human TLR7 expressed in Ramos blue cells assessed as stimulation of NF-kB/AP-1 activity at 20 uM incubated for 18 hrs using quanti blue assay based SEAP reporter gene assay; outline: as §1
T1 sequence (whole entry): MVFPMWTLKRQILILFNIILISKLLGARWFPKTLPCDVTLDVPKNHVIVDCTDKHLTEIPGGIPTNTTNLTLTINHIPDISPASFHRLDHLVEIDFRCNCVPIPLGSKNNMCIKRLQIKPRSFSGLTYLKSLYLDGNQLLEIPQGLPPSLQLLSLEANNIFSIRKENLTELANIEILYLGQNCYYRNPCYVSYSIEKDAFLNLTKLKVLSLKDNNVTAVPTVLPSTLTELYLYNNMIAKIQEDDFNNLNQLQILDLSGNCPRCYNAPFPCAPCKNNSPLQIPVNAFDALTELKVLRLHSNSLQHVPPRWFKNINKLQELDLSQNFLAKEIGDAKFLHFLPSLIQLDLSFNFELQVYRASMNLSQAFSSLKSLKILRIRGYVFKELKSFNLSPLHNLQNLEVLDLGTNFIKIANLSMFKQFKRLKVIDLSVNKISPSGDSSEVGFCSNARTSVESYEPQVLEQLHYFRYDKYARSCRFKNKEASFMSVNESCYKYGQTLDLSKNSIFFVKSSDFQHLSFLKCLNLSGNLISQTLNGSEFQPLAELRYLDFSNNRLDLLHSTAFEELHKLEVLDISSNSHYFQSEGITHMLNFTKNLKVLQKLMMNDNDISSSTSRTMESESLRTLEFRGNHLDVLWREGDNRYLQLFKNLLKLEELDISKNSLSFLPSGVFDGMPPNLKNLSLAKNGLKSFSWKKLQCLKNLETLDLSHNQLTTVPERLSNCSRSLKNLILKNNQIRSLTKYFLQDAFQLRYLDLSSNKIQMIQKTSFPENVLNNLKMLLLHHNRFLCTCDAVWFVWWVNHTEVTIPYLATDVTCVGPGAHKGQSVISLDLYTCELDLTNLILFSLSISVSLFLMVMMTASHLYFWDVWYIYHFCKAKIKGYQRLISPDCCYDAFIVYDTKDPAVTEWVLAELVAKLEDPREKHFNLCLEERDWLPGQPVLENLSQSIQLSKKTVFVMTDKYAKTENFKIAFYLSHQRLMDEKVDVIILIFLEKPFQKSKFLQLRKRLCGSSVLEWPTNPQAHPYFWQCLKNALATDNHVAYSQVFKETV

PBMC [3] = assay: Immunomodulatory activity in human PBMCs assessed as increase in PMA/ionomycin-induced IL10 release at 20 uM incubated for 18 hrs by multiplexed cytokine assay
[4] = target: T2, Toll-like receptor 9 (Homo sapiens) (UniProt Q9NR96); assay: Agonist activity at human TLR9 expressed in Ramos blue cells assessed as stimulation of NF-kB/AP-1 activity at 20 uM incubated for 18 hrs using quanti blue assay based SEAP reporter gene assay; outline: as §1
T2 sequence (whole entry): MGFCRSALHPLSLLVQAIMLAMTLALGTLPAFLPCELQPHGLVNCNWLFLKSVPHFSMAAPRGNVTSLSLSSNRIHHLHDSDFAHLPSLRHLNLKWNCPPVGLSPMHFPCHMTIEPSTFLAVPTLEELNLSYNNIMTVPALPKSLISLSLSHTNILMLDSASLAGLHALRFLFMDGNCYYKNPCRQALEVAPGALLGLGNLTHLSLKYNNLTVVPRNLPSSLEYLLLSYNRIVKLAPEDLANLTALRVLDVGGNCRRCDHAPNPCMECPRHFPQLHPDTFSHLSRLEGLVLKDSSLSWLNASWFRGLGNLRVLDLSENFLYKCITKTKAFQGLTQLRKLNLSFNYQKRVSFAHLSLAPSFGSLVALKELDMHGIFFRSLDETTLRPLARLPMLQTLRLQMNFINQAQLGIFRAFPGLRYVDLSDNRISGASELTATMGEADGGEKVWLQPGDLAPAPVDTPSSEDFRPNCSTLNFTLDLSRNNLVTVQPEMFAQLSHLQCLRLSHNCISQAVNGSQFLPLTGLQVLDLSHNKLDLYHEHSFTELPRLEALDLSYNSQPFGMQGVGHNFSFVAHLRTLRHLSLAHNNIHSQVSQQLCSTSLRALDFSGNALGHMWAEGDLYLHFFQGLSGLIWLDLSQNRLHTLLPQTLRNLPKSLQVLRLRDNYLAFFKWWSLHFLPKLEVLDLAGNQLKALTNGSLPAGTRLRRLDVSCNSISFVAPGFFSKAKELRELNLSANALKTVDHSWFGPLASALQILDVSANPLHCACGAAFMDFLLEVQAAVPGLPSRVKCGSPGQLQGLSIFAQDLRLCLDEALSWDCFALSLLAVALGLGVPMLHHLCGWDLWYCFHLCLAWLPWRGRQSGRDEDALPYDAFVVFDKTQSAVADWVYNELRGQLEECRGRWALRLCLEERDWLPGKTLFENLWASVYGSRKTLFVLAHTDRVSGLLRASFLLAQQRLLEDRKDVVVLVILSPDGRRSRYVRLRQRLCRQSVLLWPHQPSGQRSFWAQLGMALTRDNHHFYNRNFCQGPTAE

PBMC [5] = assay: Immunomodulatory activity in human PBMCs assessed as increase in PMA/ionomycin-induced IL6 release at 20 uM by multiplexed cytokine assay; settings: TDE = time-dependent effect
Outline: (§2)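 Ficoll-isolated human PBMC, 1 × 10^6 cells per well, treated with 20 μM compound (DMSO ≤0.1%) plus PMA 3.33 ng/mL and ionomycin 500 nM for 18 h at 37 °C, 5% CO2. Cell-free supernatant cytokines measured by CBA human inflammatory kit on a flow cytometer against recombinant standards. Reported as % of PMA/ionomycin-only release; duplicates, three experiments, three donors.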

PBMC [6] = assay: Immunomodulatory activity in human PBMCs assessed as increase in PMA/ionomycin-induced IL-12p70 release incubated for 18 hrs by multiplexed cytokine assay
PBMC [7] = assay: Immunomodulatory activity in human PBMCs assessed as increase in PMA/ionomycin-induced IL-1beta release at 20 uM by multiplexed cytokine assay; settings: TDE = time-dependent effect; outline: as §2
PBMC [8] = assay: Immunomodulatory activity in human PBMCs assessed as increase in PMA/ionomycin-induced IL8 release at 0.2 to 200 uM incubated for 18 hrs by multiplexed cytokine assay
Outline: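 Human PBMC stimulated with PMA 3.33 ng/mL and ionomycin 500 nM plus compound at 0.2, 2, 20 or 200 μM for 18 h. Supernatant cytokines quantified by cytometric bead array. Compared with PMA/ionomycin-only cells; two independent experiments in duplicate, two donors, mean ± SD.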

Row | SMILES | Activity [1] | Activity [2] | Activity [4] | Activity (PBMC [3]) | Activity (PBMC [5]) | Activity (PBMC [6]) | Activity (PBMC [7]) | Activity (PBMC [8])
1 | CCOC(=O)CC[C@@H](NC(=O)[C@H](C)NC(=O)CNC(=O)c1cc2ccccc2[nH]1)C(N)=O | inactive | inactive | inactive | inactive |  |  |  | 
2 | CCOC(=O)CC[C@@H](NC(=O)[C@H](C)NC(=O)CNC(=O)c1cc2ccccc2[nH]1)C(=O)OCC | inactive | inactive | inactive | inactive | tde | Dose-dependent effect | tde | inactive
3 | CCCCOC(=O)[C@@H](CCC(N)=O)NC(=O)[C@H](C)NC(=O)[C@@H](C)O[C@H]1[C@H](O)[C@@H](CO)OC(O)[C@@H]1NC(C)=O (stereo not given in full) [MURABUTIDE] | inactive | inactive | inactive | inactive | tde | Dose-dependent effect | tde | inactive

Second part, led by results:

Row | Activity [1] | Activity [2] | Activity [4] | SMILES | Activity (PBMC [3]) | Activity (PBMC [5]) | Activity (PBMC [6]) | Activity (PBMC [7]) | Activity (PBMC [8])
4 | inactive | inactive | inactive | CCOC(=O)CC[C@@H](NC(=O)[C@H](C)NC(=O)COCCN1C(=O)c2ccccc2S1(=O)=O)C(=O)OCC | inactive |  |  |  | 
5 | inactive | inactive | inactive | CCOC(=O)CC[C@@H](NC(=O)[C@H](C)NC(=O)C1=C2c3ccccc3S(=O)(=O)N2CCC1)C(=O)OCC | inactive |  |  |  | 
6 | inactive | inactive | inactive | CCOC(=O)CC[C@@H](NC(=O)[C@H](C)NC(=O)CCCCN1C(=O)c2ccccc2S1(=O)=O)C(=O)OCC | inactive |  |  |  | 
7 | inactive | inactive | inactive | CCOC(=O)CC[C@@H](NC(=O)[C@H](C)NC(=O)CCCCN1C(=O)c2ccccc2S1(=O)=O)C(N)=O | inactive |  |  |  | 
8 | inactive | inactive | inactive | CCOC(=O)CC[C@@H](NC(=O)[C@H](C)NC(=O)COCCN1C(=O)c2ccccc2S1(=O)=O)C(N)=O | inactive |  |  |  | 
